Sampled rows, rich in hits. Any-hit rate of the full collection: about 6.4%.
CHOP inh: inhibitors of CHOP induction in ER stress response. 3.8% of 220,000 active. CHO-K1 CHOP-promoter luciferase, tunicamycin-induced, 15-18 h. inhibition, % at 10 µM;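 active = compounds that reduced the stress-induced luciferase reporter signal by more than about 70% of percent inhibition, limit read from the data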;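 note: 0% = tunicamycin plus vehicle and 100% = wells without tunicamycin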
Tb MetRS inh: blocks T. brucei methionyl-tRNA synthetase activity | purified T. brucei MetRS, ATP depletion, Kinase-Glo luminescence | inhibition, % at 11.9 µM | 0.4% of 360,000 active | AID 624268;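 active = inhibition above a per-plate cutoff of the control wells' mean inhibition plus 3 SD, cut at about 5.5% in these data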;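 note: 0% = DMSO wells median and 100% = median of wells with control inhibitor compound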
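Assay system: T. brucei methionyl-tRNA synthetase, purified | Medium: HEPES buffer with MgCl2, KCl, DTT, spermine, BSA, pyrophosphatase | Compound: 11.9 µM single point | Incubation: 15 min enzyme-compound preincubation, 2 h reaction, 10 min detection, 25 °C | Measured by: Kinase-Glo luciferase luminescence reporting remaining unconsumed ATP | Measure: % inhibition normalized to control-well medians | Replication: Singlicate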
MPTP inh: permeability transition pore inhibition; isolated mouse mitochondria, Ca2+ swelling absorbance, 30 min; inhibition, % at 10 µM; 1.4% of 360,000 active; AID 602449;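 active = inhibition of 50% or more, scaled per plate between neutral and stimulator controls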;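 note: 0% = DMSO wells given calcium and 100% = 1 mM EGTA wells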
WT yeast gro inh: growth inhibition of WT yeast, mitochondrial fusion screen | mitochondrial fusion phenotypic screen, WT strain | inhibition, % at 10 µM | 2.1% of 190,000 active; in the data active = inhibition above about 58%; tested in S. cerevisiae
NR3A LBD binder: modulators (binders) of human NR3A ligand-binding domain; NR3A LBD differential scanning fluorimetry, Tm shift; 0% = protein alone, 100% = glycine-bound protein; Tm shift relative to glycine control, % at 25 µM; 2.5% of 340,000 active; AID 1259313;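 active = melting temperature shift of at least 10% of the positive control shift, at one fixed dose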
EBV gp42 block: blocks Epstein-Barr virus glycoprotein 42 binding; Fluorescence polarization binding assay, mP read-out; inhibition, % (tested at 21.74 µM); 0.42% of 220,000 active; in the data active = inhibition above about 50%
Target sequence (Q1HVG2 whole entry, looked up): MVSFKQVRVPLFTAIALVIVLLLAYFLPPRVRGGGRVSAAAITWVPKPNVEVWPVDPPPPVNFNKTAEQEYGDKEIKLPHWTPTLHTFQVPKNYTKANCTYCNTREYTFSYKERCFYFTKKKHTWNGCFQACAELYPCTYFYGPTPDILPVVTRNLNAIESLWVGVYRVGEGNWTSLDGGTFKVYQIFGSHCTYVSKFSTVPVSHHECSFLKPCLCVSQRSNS
Numbers without * were called inactive; / = not tested or not shown.

SMILES | CHOP inh | Tb MetRS inh | MPTP inh | WT yeast gro inh | NR3A LBD binder | EBV gp42 block
CCOc1ccc(-c2nc(-c3cccnc3)no2)cc1 | 13 | -1 | 2 | 9 | 0 | -9
O=S(=O)(c1ccccc1)N1N=C(c2cccs2)CC1c1cccc(O)c1 (stereo not given) | / | 0 | 0 | / | -2 | /
Cc1ccc(C)c(NC(=S)Nc2cccc3cnccc23)c1 | -1 | 1 | 1 | 62* | -3 | 2
COc1ccc(/C=C2\CCc3ccccc3C2=O)cc1Cn1nc(C)cc1C | 70* | -1 | 0 | 80* | 5 | -17
CN(N)c1nc(-c2ccccc2)cc(-c2ccccc2)n1 | / | -1 | -2 | / | 6 | /
CCc1ccc2c(Cl)c(C(=O)N/N=C/c3c[nH]c4ccccc34)sc2c1 | 71* | -1 | 5 | 40 | 24* | -5
C/C(=N\Nc1cc(-c2ccccc2)nc(-c2ccc(Br)cc2)n1)c1cccc(N)c1 | / | -1 | 4 | / | 29* | /
C/C(=N\NC(=O)c1csc(C)c1C)c1ccc(C)s1 | -10 | -1 | 0 | -2 | 15* | 5
CC(=O)N1N=C(c2cccc(Cl)c2)OC1c1ccc(C(C)C)cc1 (stereo not given) | 43 | 0 | 0 | 78* | 1 | -7
O=C(OCCOc1ccccc1Cl)c1ccc(-n2cnnn2)cc1 | -16 | 0 | 3 | 3 | -12 | -7
Cc1ccc(CNC(=O)c2ccc(Cn3nc(C)c(Cl)c3C)o2)cc1 | 39 | 0 | 0 | 100* | -2 | -7
O=C1C(=Cc2cccn2-c2ccc(O)cc2)C(=O)c2ccccc21 | 17 | -1 | -4 | -1 | 1 | 82*
O=C(c1cccc(COc2ccc(Cl)cc2Cl)c1)N1CCN(c2ccccn2)CC1 | 38 | 3 | 3 | 77* | -30 | 6
CCOC(=O)c1c(C)[nH]c(C(=O)N/N=C/c2ccc(OC)c(OC)c2)c1C | / | 0 | -3 | / | -1 | /
COc1ccc(S(=O)(=O)N2CCCCCC2)cc1C(=O)OCc1c(C)noc1C | 18 | -1 | -2 | 97* | 1 | 0
O=C(NNc1nc2ccccc2s1)c1ccccc1F | 8 | -2 | 0 | 4 | -4 | -13
Nc1c(-c2ccccc2)nc(Cl)nc1-c1ccccc1 | 10 | -1 | -1 | -3 | -2 | 5
CC1CN(S(=O)(=O)c2ccc(C(=O)Nc3nnc(-c4ccccn4)o3)cc2)CC(C)O1 (stereo not given) | -14 | 0 | 0 | 2 | -2 | -12
Cc1cccc(Cn2ncc(Cl)c(Cl)c2=O)c1 | -99 | -1 | 0 | 12 | 1 | -10
CC(=O)N(Cc1cccc(Br)c1)c1ccc(N2CCOCC2)c(Cl)c1 | / | 1 | 2 | / | -4 | /
CC(/C=N/Nc1nc2ccccc2[nH]1)=C\c1ccccc1 | -25 | 4 | 17 | 90* | -12 | -2
Cc1ccc2cc(CCNC(=O)c3ccc(S(=O)(=O)N4CCOCC4)cc3)c(=O)[nH]c2c1 | / | 0 | -1 | / | 1 | /
CNC(=O)/C(C#N)=C/c1c(N2CCN(C)CC2)nc2c(C)cccn2c1=O | / | -2 | -1 | / | 2 | /
OC(CNCc1ccc(F)cc1)(c1ccccc1)c1ccc(F)cc1 (stereo not given) | 54 | 0 | 1 | 18 | 0 | -5
CCN(CC)CCN1C2=C(C(=O)CC(C)(C)C2)C(c2cccc(F)c2)C2=C1CC(C)(C)CC2=O | 25 | -1 | 0 | -20 | 5 | 140*
SMILES | CHOP inh | Tb MetRS inh | MPTP inh | WT yeast gro inh | NR3A LBD binder | EBV gp42 block
Clc1ccc(-c2n[nH]c3c2CCCC3)cc1 | 51 | 0 | 6 | 62* | -2 | 4
Oc1cccc(/C=N/n2c(C3CCCCC3)n[nH]c2=S)c1 | / | -1 | 1 | / | -3 | /
CN(C)c1nc(N/N=C\c2ccc(Cl)c([N+](=O)[O-])c2)nc(Nc2ccc(F)cc2)n1 | / | -1 | 6 | / | 30* | /
CN(C)c1ccc(N/C=C/C(=O)c2ccccc2)cc1 | 81* | -1 | 1 | -12 | -17 | -61
CCCCCCCN(c1ccccc1)[C@@H]1C[C@H]2CCCC(=O)N3CC[C@@H](C1)[C@@H]23 | / | 0 | -1 | / | 19* | /
COc1ccc(NC(=O)CCN2C(=O)C3CC=C(Cl)CC3C2=O)cc1 (stereo not given) | -7 | 0 | 0 | -18 | 32* | -1
CC(=C/c1ccc(C(C)C)cc1)/C=N/NC(=O)CSc1ccccn1 | 92* | -1 | 12 | 50 | -13 | 5
O=C(N/N=C/c1cc(Cl)ccc1O)C(=O)Nc1ccccc1OC(F)(F)C(F)F | 78* | 0 | 16 | 0 | 4 | 3
COc1ccc(C(c2c[nH]c3ccccc23)c2c[nH]c3ccccc23)cc1O | 75* | 0 | 5 | 22 | / | -16
CCC(=O)c1ccc(N2CCN(C(=O)c3ccc(Br)cc3)CC2)c(F)c1 | 85* | -1 | 10 | 44 | -1 | -5
COc1cccc(-n2c(SCC(=O)N3CCc4ccccc43)nnc2-c2c[nH]c3ccccc23)c1 | 90* | 0 | -1 | -3 | 1 | -21
O=C1Nc2ccc(F)cc2C12Nc1ccccc1-c1nnc(SCc3ccccc3F)nc1O2 (stereo not given) | 7 | 0 | 6 | 42 | -3 | 14
COc1cc(Br)c(/C=C/c2ccc3cccc(O)c3n2)cc1OC | / | 0 | 0 | / | 3 | /
CCOc1ccc(C(c2c(NC(=O)c3ccco3)sc(C)c2C)N2CCOCC2)cc1 (stereo not given) | / | 0 | 0 | / | -3 | /
Cc1ccc2nc(NCc3ccccc3)c(C=O)c(=O)n2c1 | -4 | 0 | 0 | -14 | 14* | -15
Cc1ccc(NC(=O)COC(=O)CC2SC(N3CCCC3)=NC2=O)cc1 (stereo not given) | / | 0 | 1 | / | 2 | /
O=C(/C=C/c1ccc(Cl)cc1Cl)NCc1ccncc1 | 8 | 8.9* | 2 | 25 | 0 | -13
O=C1Nc2ccccc2SC(c2ccccc2)C1O (stereo not given) | -3 | -1 | 0 | 11 | 1 | 67*
Nc1nc(NCc2ccco2)nc(Nc2ccc(F)cc2)c1[N+](=O)[O-] | 2 | 0 | 6 | / | 5 | -5
C=CCn1c(=NC(=O)C2CCCCC2)sc2cc(NC(C)=O)ccc21 | 68 | 0 | -1 | 2 | 0 | 2
COc1ccc(-n2c(C)nc3cc(C(=O)O)ccc32)cc1 | -11 | 0 | 1 | -5 | 2 | -16
OCC1(CCOc2ccccc2)CCN(CC2=Cc3cc(Cl)ccc3OC2)CC1 | 49 | -1 | 1 | 90* | -16 | 0
CCN1C(=O)[C@@H]2[C@@H](c3ccc(-c4ccc(C(C)=O)cc4)cc3)N3CCC[C@@]3(C(=O)OC)[C@@H]2C1=O | / | 0 | 0 | / | -2 | /
CCN1C(=O)c2cccc3c(NC(=O)C(C)(C)C)ccc1c23 | -18 | -1 | -5 | -3 | 1 | -24
CCNC(=S)N1CCn2c(nc3ccccc32)C1 | -2 | 0 | 0 | 2 | 12* | -12
